Experiments:
[1] = Relative potency (REC) is the ratio of concentration of compound to the concentration of SFLLR-NH2 for producing equal relaxing effect on the isolated rat aortic rings; assay type: functional, Aorta
Homo sapiens [2] = species: Homo sapiens; assay: In vitro inhibitory concentration against thrombin-induced platelet aggregation in human platelet-rich plasma in presence of thrombin at 0.20 IU/mL; assay type: functional
Summary of the method: (§1)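 Healthy drug-free donors' venous blood centrifuged 800 rpm 8 min RT; PRP diluted with PPP to 2 × 10⁸ platelets/mL, one donor per series. PRP stirred (1100 rpm) with compound 0.05-1 mM ≥4 min, then bovine thrombin added at 37 °C; light transmittance recorded 4 min, PPP = 100%, PRP = 0%. Studies finished within 1 h of collection.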

Rattus norvegicus [3] = species: Rattus norvegicus; assay: Maximal relaxing effect of compound in isolated rat aortic rings precontracted with 1 uM phenylephrine at 100 uM concentration; assay type: functional, Aorta
Summary of the method: (§2)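 Thoracic aorta of adult male Wistar rats cut into 2 mm rings, one with intact and one with mechanically removed endothelium. Superfused 1 mL/min with modified Tyrode-type buffer, 37 °C, pH 7.44, carbogen; basal tension 2 g, isometric force. Endothelium checked with 1 µM carbachol against 1 µM phenylephrine. Compounds added 30 min after perfusion, on phenylephrine tone; some rings pretreated with 300 µM L-NAME. Mean ± SEM.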

Homo sapiens [4] = species: Homo sapiens; assay: In vitro inhibitory concentration against thrombin-induced platelet aggregation in human platelet-rich plasma in presence of thrombin at 0.25 IU/mL; assay type: functional; summary of the method: as §1
Homo sapiens [5] = species: Homo sapiens; assay: In vitro inhibitory concentration against thrombin-induced platelet aggregation in human platelet-rich plasma in presence of thrombin at 0.30 IU/mL; assay type: functional; summary of the method: as §1
Rattus norvegicus [6] = species: Rattus norvegicus; assay: Relaxing effect dependent on nitric oxide in isolated rat aortic rings at 0.1-100 uM compound concentration; Range is 0-25%; assay type: functional, Aorta; summary of the method: as §2
Rattus norvegicus [7] = species: Rattus norvegicus; assay: Maximal relaxing effect in isolated rat aortic rings without endothelium precontracted with 1 uM phenylephrine at 0.1-100 uM concentration; Range is 2.3-14%; assay type: functional, Aorta; summary of the method: as §2
Rattus norvegicus [8] = species: Rattus norvegicus; assay: Reduction of maximal relaxing response in isolated rat aortic rings precontracted with Nomega-nitro-L-arginine (L-NAME) at 0.1-100 uM concentration; Range is 17-18%; assay type: functional, Aorta; summary of the method: as §2
Rattus norvegicus [9] = species: Rattus norvegicus; assay: Maximal relaxing effect in isolated rat aortic rings with endothelium precontracted with 1 uM phenylephrine at 0.1-100 uM concentration; Range is 1.3-42.7%; assay type: functional, Aorta; summary of the method: as §2
Rattus norvegicus [10] = species: Rattus norvegicus; assay: Contraction in isolated rat aortic rings without endothelium at 10-100 uM concentration; Range is 2-3%; assay type: functional, Aorta; summary of the method: as §2
Rattus norvegicus [11] = species: Rattus norvegicus; assay: Maximal relaxing effect in isolated rat aortic rings with endothelium precontracted with 1 uM phenylephrine at 0.1-100 uM concentration; Range is 1.8-40.7%; assay type: functional, Aorta; summary of the method: as §2
Rattus norvegicus [12] = species: Rattus norvegicus; assay: Maximal relaxing effect of compound in isolated rat aortic rings precontracted phenylephrine at 100 uM concentration; assay type: functional, Aorta; summary of the method: as §2
Homo sapiens [13] = species: Homo sapiens; assay: Inhibitory concentration against SFLLR-NH2 (2.5 uM) induced platelet aggregation in human platelet-rich plasma; assay type: functional, organism-based
Summary of the method: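 Human PRP (2 × 10⁸ platelets/mL, healthy donors) stirred with compound, then aggregation triggered by SFLLR-NH₂ 2.5 µM instead of thrombin; optical aggregometry read-out.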

SMILES	Relative potency [1]	IC50 (Homo sapiens [2]) [µM]	Max efficacy (Rattus norvegicus [3]) [%]	IC50 (Homo sapiens [4]) [µM]	IC50 (Homo sapiens [5]) [µM]	Relaxation (Rattus norvegicus [6]) [%]	Max efficacy (Rattus norvegicus [7]) [%]	Reduction (Rattus norvegicus [8]) [%]	Max efficacy (Rattus norvegicus [9]) [%]	Contraction (Rattus norvegicus [10]) [%]	Max efficacy (Rattus norvegicus [11]) [%]	Max efficacy (Rattus norvegicus [12]) [%]	IC50 (Homo sapiens [13]) [µM]
N=C(N)NCCCCCC(=O)NCC1CCN(C(=O)Cc2ccccc2)CC1	0.06	140	91.4	> 250	> 250	–	–	–	–	–	–	–	–
NC(N)=NCCCCCC(=O)NCC1CCN(C(=O)C(N)Cc2ccccc2)CC1 (stereo not given)	13.6	> 1000	–	> 1000	870	25	14	18	42.7	–	–	–	–
NC(N)=NCCCCCC(=O)NC1CCN(C(=O)C(N)Cc2ccccc2)C1 (stereo not given)	24	420	–	340	390	–	–	–	–	3	40.7	–	–
N=C(N)NCCCCCC(=O)NC1CCN(C(=O)Cc2ccccc2)C1 (stereo not given)	17.3	110	–	120	210	–	–	–	–	–	–	37.5	–
NC(N)=NCCCCCC(=O)N1CCN(C(=O)C(N)Cc2ccccc2)CC1 (stereo not given)	38.2	120	–	90	240	–	–	–	–	–	–	–	370
N=C(N)NCCCCCC(=O)N1CCN(C(=O)Cc2ccccc2)CC1	0.19	460	81	510	440	–	–	–	–	–	–	–	780

— ChEMBL document CHEMBL1148334, “Design and synthesis of novel biologically active thrombin receptor non-peptide mimetics based on the pharmacophoric cluster Phe/Arg/NH2 of the Ser42-Phe-Leu-Leu-Arg46 motif sequence: platelet aggregation and relaxant activities” (J Med Chem, 2004)
